From ChEMBL document CHEMBL4513216, “Probing the Open Global Health Chemical Diversity Library for Multistage-Active Starting Points for Next-Generation Antimalarials” (ACS Infect Dis, 2020)

Test: Toxicity liver stage against HepG2, at 10uM
Format: cell-based
Parameters: test concentration 10 uM, cell line HepG2-A16-CD81EGFP
Details: human, HepG2-A16-CD81EGFP cells; read-out: INHIBITION
Method in brief: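 Uninfected HepG2-A16-CD81EGFP cells, 3 × 10^3 per well, 1536-well, plated on prespotted compound at 10 μM final, parasite-free screening media added to match infected plates; puromycin 10 μM positive, DMSO 0.5% negative; run in parallel with 48 h PbLuc assay at 37 °C, 5% CO2; viability by CellTiter-Glo luminescence, normalized to controls.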

Row | Compound | cytotoxicity at 10 µM [%]
1 | O=C(N[C@@H]1CN(Cc2ccc3c(c2)OCO3)[C@@H]2CCCO[C@@H]21)C1CC1 | 2.06
2 | COc1ccc(C(C)N2CCC(OC)CC2)cc1Cl (stereo not given) | -53.2
3 | CC(NC(=O)C(C)(C)C)c1cc(O)nc(-c2cccnc2)n1 (stereo not given) | 6.5
4 | CC(C)(C)c1cnc(CN2CCC(NC(=O)C3CCOCC3)CC2)o1 | -11.9
5 | Cc1noc(C(C)C)c1C(=O)NCCCOC(C)C | -9.83
6 | Cc1cc(C2NC(=O)CN2Cc2ccc(Br)cc2)cc(C)c1O (stereo not given) | 4.12
7 | O=c1[nH]c(CN2CCOC(Cn3cccn3)C2)nc2ccccc12 (stereo not given) | -2.32
8 | Cc1ccc(-n2nc(C)c3c(C)cc(OCC(=O)NC(C)C)nc32)cc1 | -3.61
9 | CC(NC(N)=O)C(=O)NCc1cc(Br)ccc1F (stereo not given) | -3.02
10 | Cc1cnn(CC2CCCN2c2ncnc3sccc23)c1 (stereo not given) | 44.4
11 | Cn1nc2c(cc1=O)CN(Cc1nc3ccccc3c(=O)[nH]1)CC2 | -7.64
12 | Cc1nn(C)c(C)c1C(=O)NCc1ccnc(OCC(F)(F)F)c1 | -10.7
13 | CS(=O)(=O)N1C[C@@H]2COC[C@]2(COCC(=O)N2CCCC2)C1 | -114
14 | CN(CCO)Cc1cc(Cl)ccc1OCC(O)CN1CCCCCC1 (stereo not given) | -5.09
15 | c1ncc(-c2cn(CCSc3cnn[nH]3)nn2)cn1 | -41.7
16 | CC(NCCN1CCC(N(C)C)CC1)c1ccc(F)cc1N(C)C (stereo not given) | -13
17 | O=C1NCCCc2c1oc1ccc(O)c(CN3CCOCC3)c21 | 13.3
18 | Cc1nc(CN2C[C@@H](NC(=O)C3CCC3)[C@H]3COC[C@H]32)cs1 | 7.58
19 | CC(NCc1ccc(Cl)o1)c1nnc2n1CCCC2 (stereo not given) | -15.9
20 | Cn1c(Cn2ccnc2)nnc1C1CCCN(CC(C)(C)C)C1 (stereo not given) | 3.89
21 | CCn1c(C2CCCN2Cc2noc(C(C)(C)C)n2)nc2ccccc21 (stereo not given) | 3.18
22 | Cc1cnn(CC2CCCCN2CC(=O)Nc2c(C)n[nH]c2C)c1 (stereo not given) | 1.8

Row | Compound | cytotoxicity at 10 µM [%]
23 | COc1cc(N2CC3(CCN(c4ncccn4)C3)C2)ncn1 | 9.79
24 | O=C(c1cc2cc(F)ccc2[nH]1)N1CCC(Nc2cccnn2)CC1 | -5.97
25 | Cc1nn(C)c(Cl)c1CNCc1cccnc1N1CCN(C)CC1 | -9
26 | Cc1noc(C)c1CN1C[C@@H](OCC(=O)N(C)C)[C@H]2OCCC[C@H]21 | 12.1
27 | NC(=O)C1(CCCc2ccncc2)CCCN1 (stereo not given) | -21.5
28 | Cc1ccc2nc(-c3cnc(N)nc3)c(C)c(C(=O)N(C)C)c2c1 | -13.8
29 | COc1c(CNC2CCN(C(C)(C)C)CC2)c(C(C)C)nn1C | -10.9
30 | CC(C)C1CN(C(=O)c2ccc(N3CCCC3)nc2)CCS1 (stereo not given) | -4.81
31 | CC(C)CNC(=O)Nc1ccc(CN2CCOC2=O)cc1 | 10.2
32 | Cc1noc(C)c1CN1CCO[C@H]2CN(CC3CC3)C[C@H]21 | -4.25
33 | O=c1[nH]nc2c(N3CCCCCC3)nccn12 | 10.5
34 | COCC(=O)N1CCC2(CC1)CC(c1cnn(C)c1)C(=O)N2 (stereo not given) | 7.25
35 | COCCCN1C(=O)CC[C@H]2CN(Cc3ccc4occc4c3)CC[C@H]21 | 8.98
36 | Fc1cc(CN2CCOC3(CCOCC3)C2)ccc1Cl | -4.57
37 | CCCc1nc(CN2CCc3c(ncn3C3CC3)C2)cs1 | -0.0225
38 | N#Cc1cccnc1N1CCCC(CO)(Cc2ccc(F)cc2)C1 (stereo not given) | 3.3
39 | Cc1cccc(CN2CCOC(C)(C(=O)N3CCOCC3)C2)n1 (stereo not given) | -9.19
40 | Cc1nc[nH]c1CN1CCN(C(=O)CCC(F)(F)F)[C@H]2CS(=O)(=O)C[C@H]21 | -12.3
41 | CN(Cc1ccc(F)cc1)C(=O)NCc1nnc2n1CCC2 | -17.8
42 | CN1CCCCC1CCC(=O)NCCCn1ncc2ccccc21 (stereo not given) | -13.3
43 | O=C(Nc1nncs1)c1ccc(O)nc1 | -6.37
44 | Cc1ncsc1CN1CCOC(C)(C(N)=O)C1 (stereo not given) | 0.267

Row | Compound | cytotoxicity at 10 µM [%]
45 | CN(C)Cc1cc(CC2(NCc3ccc(C#N)cc3)COC2)no1 | -5.96
46 | CN1CCC(N(C)CCC(=O)N2CCC(OCc3ccccc3)CC2)C1 (stereo not given) | -6.35
47 | Cn1cccc1C(=O)NCc1cnc2n1CCN(C(=O)c1ccoc1)C2 | 11.9
48 | Cc1cccc(-c2c[nH]c(C3CCCN3C(=O)c3cc(C)n[nH]3)n2)c1 (stereo not given) | 4
49 | Cc1cccc(S(=O)(=O)N2CCC3(CC2)CC(N(C)C)CO3)c1 (stereo not given) | -126
50 | O=C(CCn1c(C(F)(F)F)cc2cccnc21)N1CCCC1 | -21.5
51 | COc1ccc(CC(=O)N2CCCC2Cn2cc(C)cn2)cc1OC (stereo not given) | -17.9
52 | CCN(CC)C(CNCc1cc(F)cc(F)c1)c1ccco1 (stereo not given) | 5.44
53 | COc1ncccc1C(=O)N1C[C@@H]2COC[C@]2(CN(C)C)C1 | -143
54 | Brc1cnc(NCc2ccccc2N2CCOCC2)nc1 | 1.3
55 | CS(=O)(=O)CCOCCNc1cncc(Br)c1 | 1.83
56 | CC(C)(C)C(=O)Cn1nc(C2CC2)cc(C(F)(F)F)c1=O | -8.06
57 | CC(c1nc(C(C)(C)C)no1)N1CCN(Cc2ccco2)CC1 (stereo not given) | -5.02
58 | c1cc(N2CCSCC2)ccc1CNc1cncc2nnnn12 | 5.51
59 | CCO[C@H]1C[C@@H](O)C12CCN(C1Cc3ccccc3C1)CC2 | 4.54
60 | CCc1ccc(C(=O)Nc2ccc3c(c2)N(C)CCN(C)C3)o1 | -7.69
61 | Cc1cc(C)n(CC2CN(Cc3cscn3)CCO2)n1 (stereo not given) | -2.68
62 | CC(C)OC(=O)[C@@H]1CCN(C(=O)c2ccccn2)[C@@H]1c1ccc(F)cc1 | 4.81
63 | CC(=O)c1c(C)nn(S(=O)(=O)c2ccc(C)c(C)c2)c1C | -8.46
64 | Cc1oc(-c2ccsc2)nc1CN1CCCC(c2ccnn2C)C1 (stereo not given) | 10.7
65 | CC(=O)Nc1ccc(CNC2COc3c2ccc(C)c3C)cc1 (stereo not given) | 6.56
66 | Cc1nnc(N2CC[C@H]3C[C@@H](C(=O)NC4CCCC4)O[C@H]3C2)s1 | 6.69

Row | Compound | cytotoxicity at 10 µM [%]
67 | CNC(=O)C1(N2CCC[C@H]2C(=O)NC2CCOCC2)CCOCC1 | 0.705
68 | CC(C)N(C)S(=O)(=O)N(C)Cc1cnn(Cc2ccccc2)c1 | 7.01
69 | Cc1[nH]ncc1CCCNC(=O)N1CCN2CCCCC2C1 (stereo not given) | 5.8
70 | CSCC(C)(O)CNS(=O)(=O)c1ccc(Br)cc1 (stereo not given) | -1.61
71 | OCCN1CCN(CC(O)c2ccc(OC(F)(F)F)cc2)CC1 (stereo not given) | -20.8
72 | Cc1ccccc1-c1cccc(CN2C[C@H]3C(=O)NC[C@@]3(C(=O)O)C2)c1 | -0.147
73 | CC1CCCN(S(=O)(=O)NCc2ccccc2Cn2cncn2)C1 (stereo not given) | 1.55
74 | Cc1cc(CN2CCCC2c2noc(C3CC3)n2)c2ccccc2n1 (stereo not given) | 49.5
75 | COCC1CC2(CCN(Cc3ccccn3)CC2)CN1c1ncccn1 (stereo not given) | 14.4
76 | CSc1nnc(CC2CCN(C(=O)Cc3ccncc3)CC2)n1C | -46.7
77 | CCn1ncc(Cn2cc(Cl)c(N)n2)c1C | -8.55
78 | CS(=O)(=O)NC[C@H]1OC[C@@H](NC2CCC(F)(F)CC2)[C@@H]1O | 0.644
79 | O=C(c1cccc(NCCOc2ccc(F)cc2)c1)N1CCOCC1 | 7.43
80 | CN1C(=O)C(c2cccnc2)CC12CCN(C(=O)c1cccn1C)CC2 (stereo not given) | -16.4
81 | CN(C)c1cc(C(=O)N2CCCC2)ccn1 | -4.1
82 | Cc1nc(N(C)C/C=C/c2ccccc2)c2cnn(C)c2n1 | 0.0448
83 | Cn1nc2c(cc1=O)CN(Cc1coc(-c3ccccc3)n1)CC2 | -4.5
84 | CCNC(=O)N1CC[C@H]2CC(=O)N(C3CCCCC3)CC[C@H]2C1 | -1.08
85 | CS(=O)(=O)N1CCC(Oc2ccc(C(=O)NC3CCCC3)cc2Cl)CC1 | -1.02
86 | CCOc1ccc(C#N)cc1NC(=O)N1CCCC(NC(=O)CC)C1 (stereo not given) | 0.711
87 | Cc1ccc(C(=O)N2CCCC(N(C)C(=O)OC(C)(C)C)C2)o1 (stereo not given) | -54
88 | CCN(CC(O)c1ccc(C)cc1)C(=O)NC(C)C (stereo not given) | -7.74

Row | Compound | cytotoxicity at 10 µM [%]
89 | CCOC(=O)CC(C)Nc1nc(C2CCCC2)nc2c1cnn2C (stereo not given) | -43.1
90 | Cc1cc(C(=O)N2CCC(Nc3cccnn3)CC2)no1 | -0.0225
91 | Cc1ncsc1C(=O)N1CCC(c2ncncc2-c2ccnc(N)c2)C1 (stereo not given) | -0.197
92 | CCc1ccc(NC(C(N)=O)c2ccc(F)cc2)cc1 (stereo not given) | 2.27
93 | CC(C)=CCN1C(=O)[C@@H]2CC[C@H]1CN(C(=O)CCc1n[nH]c(C)c1C)C2 | 5.54
94 | O=C(NCC1(C(=O)O)CCC1)c1nnn(-c2ccc(F)cc2)c1C1CC1 | -14.8
95 | COc1ccccc1C1CC(=O)Nc2c1c(=O)[nH]n2C1CCCC1 (stereo not given) | -3.85
96 | COC(=O)CCn1ccc(=O)c2cc(F)ccc21 | 0.409
97 | COc1ccc(NC(=O)Cc2c(C)nn(C)c2C)cc1F | 10.1
98 | Cc1noc(C)c1C(=O)N1CCC2(CCc3ccccc3C(=O)N2)C1 (stereo not given) | 1.75
99 | Cc1cccc(NC(=O)NCCCn2nc3ccccn3c2=O)c1C | -6.73
100 | Cc1ccc(=O)n(CC2(O)CCN(Cc3cnc(C)nc3)CC2)n1 | 4.3
101 | Cc1cnc(CNC2CCc3nc(C(C)C)nn3C2)cn1 (stereo not given) | 4.93
102 | COc1ccc2nnc(CCC(=O)NCc3cccn3C)n2n1 | -10.1
103 | CC(C)NC(=O)[C@H]1C[C@@H]2[C@@H](C1)OCCN2Cc1ccncc1 | 6.62
104 | Cc1nc(CC(=O)N(CCN2CCOCC2)Cc2ccco2)c(C)s1 | -3.71
105 | CC(NC(=O)CCc1ccsc1)c1ccc2c(c1)NC(=O)CO2 (stereo not given) | -6.16
106 | O=S(=O)(Nc1ccc(N2CCOCC2)cn1)c1cccc(F)c1 | -9.68
107 | CCOC1Sc2nnc(C)n2N=C1c1ccc(Br)cc1 (stereo not given) | -2.92
108 | CCn1ncnc1C(C)NC(=O)Cc1cc2c(cc1Cl)OCCO2 (stereo not given) | -6.38
109 | CS(=O)(=O)N1CCCn2nc(CNc3cc(C#N)ccn3)cc2C1 | -8.5
110 | c1ncc(Nc2nccc(C3CCCCN3CC3CCCCC3)n2)cn1 (stereo not given) | 3.32
